Test results reported in ChEMBL document CHEMBL3997782, “Methoxylated 2'-hydroxychalcones as antiparasitic hit compounds” (Eur J Med Chem, 2017).

Experiments:
[1] = test system: Trypanosoma brucei brucei; assay: Anti-parasitic activity against bloodstream form of Trypanosoma brucei brucei Lister 427 after 72 hrs by resazurin-based assay; assay type: functional; conditions: Lister 427, 72 h
In short: (§1)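 Bloodstream-form T. brucei, modified resazurin-based viability assay. EC50 is the arithmetic mean of at least two independent determinations, each run in triplicate.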

[2] = test system: Trypanosoma brucei brucei; assay: Anti-parasitic activity against bloodstream form of Trypanosoma brucei brucei Lister 427 at 10 uM after 72 hrs by resazurin-based assay relative to control; assay type: functional; conditions: Lister 427, 72 h; in short: as §1
[3] = Cytotoxicity against human THP1 cells by MTT assay; assay type: cell-based; conditions: THP-1 cells
In short: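 THP-1 cells differentiated to macrophages with PMA, viability read by colorimetric MTT. CC50 and NOAEL are the arithmetic mean of at least two independent determinations, each run in triplicate.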

[4] = Selectivity index, ratio of CC50 for human THP1 cells to EC50 for anti-parasitic activity against bloodstream form of Trypanosoma brucei brucei Lister 427; assay type: toxicity; conditions: THP-1 cells, read-out: Ratio CC50/EC50
In short: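 SI = CC50 in PMA-differentiated THP-1 macrophages (MTT) divided by the antiparasitic EC50.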

Leishmania infantum = assay: Anti-parasitic activity against Leishmania infantum amastigotes infected in human THP1 cells at 50 uM after 5 days by Giemsa staining based assay relative to control; assay type: functional, cell-based; conditions: THP-1, 120 h
In short: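 Intracellular L. infantum amastigotes in host cells, imaged by high-content automated imaging. Host cell number, infected cells and parasites per infected cell were counted. Infection Ratio = infected cells / total cells.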

Trypanosoma cruzi = assay: Anti-parasitic activity against Trypanosoma cruzi Y promastigotes infected in HG39 cells at 10 uM by qPCR analysis relative to control; assay type: functional, cell-based; conditions: in the assay text read “trypomastigotes” for “promastigotes”
In short: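 Confluent HG39 cells (3 x 10^6 per well) infected at a 1:1 ratio with blood-derived T. cruzi Y strain trypomastigotes. Growth inhibition was read as parasite gDNA by TaqMan probe-based quantitative real-time PCR.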

[5] = Cytotoxicity against human A549 cells assessed as cell growth at 10 uM by Cell titer-Glo assay relative to control; assay type: cell-based; conditions: read-out: Activity
In short: (§2)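 A549 and WI-38 cells grown in DMEM with 10% v/v FCS, streptomycin 100 µg/ml and penicillin G 100 U/ml. Cell number read as cellular ATP by CellTiter-Glo luminescence. Growth 60–100% scored non-cytotoxic, 0–60% cytostatic, below 0 cytotoxic.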

[6] = Cytotoxicity against human […] cells assessed as cell growth at 10 uM by Cell titer-Glo assay relative to control; assay type: cell-based; conditions: WI-38 cells, read-out: Activity; in short: as §2
786-0 = assay: Mitochondrial toxicity in human 786-O cells at 10 uM by mitotracker red chloromethyl-Xrosamine staining based-uptake method relative to control; assay type: cell-based; conditions: 786-0, 10 µM
In short: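 786-O renal carcinoma cells kept in RPMI-1640 with 2 mM glutamine, 10% v/v FCS, streptomycin 100 µg/ml and penicillin G 100 U/ml. Mitochondrial toxicity monitored by MitoTracker Red CMXRos uptake with high-content imaging.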

Aurora kinase B = Aurora kinase B (Homo sapiens, UniProt Q96GD4); assay: Inhibition of N-terminal-GST-tagged recombinant full length human Aurora B expressed in baculovirus infected Sf9 cells at 10 uM using native Swine Myelin Basic Protein as substrate measured after 60 mins by ADP-Glo assay relative to control; conditions: probe native Swine Myelin Basic Protein
In short: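 Aurora B kinase activity measured by ADP-Glo, which detects ADP formed through a coupled luciferase luminescence read-out.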

hERG (KCNH2) = hERG (KCNH2) (Homo sapiens, UniProt Q12809); assay: Inhibition of human ERG at 10 uM by Tracer Red dye based fluorescence polarization assay relative to control; conditions: probe Tracer Red dye
CYP1A2 = biological target: T1, CYP1A2 (Homo sapiens, UniProt P05177); assay: Inhibition of human CYP1A2 expressed in baculovirus-infected insect cells at 10 uM using Luciferin-1A2 as substrate in presence of NADPH by P450-Glo luminescence assay relative to control; assay type: ADME; conditions: probe Luciferin-1A2
T1 sequence (P05177 whole entry): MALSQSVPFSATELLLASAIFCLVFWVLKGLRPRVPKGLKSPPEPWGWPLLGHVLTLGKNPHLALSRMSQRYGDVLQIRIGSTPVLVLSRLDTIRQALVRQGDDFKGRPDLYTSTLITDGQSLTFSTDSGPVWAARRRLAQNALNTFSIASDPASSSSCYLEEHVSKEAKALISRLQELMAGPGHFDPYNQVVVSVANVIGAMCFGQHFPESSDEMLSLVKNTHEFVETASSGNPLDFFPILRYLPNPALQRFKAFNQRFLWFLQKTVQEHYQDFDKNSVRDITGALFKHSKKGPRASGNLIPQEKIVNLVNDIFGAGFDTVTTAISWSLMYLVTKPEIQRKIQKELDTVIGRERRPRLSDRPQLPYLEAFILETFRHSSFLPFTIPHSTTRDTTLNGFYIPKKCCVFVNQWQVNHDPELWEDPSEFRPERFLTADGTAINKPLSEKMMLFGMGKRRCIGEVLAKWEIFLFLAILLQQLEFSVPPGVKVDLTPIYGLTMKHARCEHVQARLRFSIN
In short: (§3)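 CYP enzymes as microsomal preparations from baculovirus-infected insect cells, run on the P450-Glo luminogenic substrate platform. A fall in light output indicates inhibition.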

CYP2C9 = CYP2C9 (Homo sapiens, UniProt P11712); assay: Inhibition of human CYP2C9 expressed in baculovirus-infected insect cells at 10 uM using Luciferin-H as substrate in presence of NADPH by P450-Glo luminescence assay relative to control; conditions: probe Luciferin-H
CYP2C19 = CYP2C19 (Homo sapiens, UniProt P33261); assay: Inhibition of human CYP2C19 expressed in baculovirus-infected insect cells at 10 uM using Luciferin-H EGE as substrate in presence of NADPH by P450-Glo luminescence assay relative to control; assay type: ADME; conditions: probe Luciferin-H EGE; in short: as §3
CYP2D6 = CYP2D6 (Homo sapiens, UniProt P10635); assay: Inhibition of human CYP2D6 expressed in baculovirus-infected insect cells at 10 uM using Luciferin-ME EGE as substrate in presence of NADPH by P450-Glo luminescence assay relative to control; assay type: ADME; conditions: probe Luciferin-ME EGE; in short: as §3
CYP3A4 = CYP3A4 (Homo sapiens, UniProt P08684); assay: Inhibition of human CYP3A4 expressed in baculovirus-infected insect cells at 10 uM using Luciferin-PFBE as substrate in presence of NADPH by P450-Glo luminescence assay relative to control; assay type: ADME; conditions: probe Luciferin-PFBE
[7] = Lipophilicity, log P of the compound; assay type: physicochemical; conditions: octanol/water

Chain of CYP3A4 (P08684 whole entry): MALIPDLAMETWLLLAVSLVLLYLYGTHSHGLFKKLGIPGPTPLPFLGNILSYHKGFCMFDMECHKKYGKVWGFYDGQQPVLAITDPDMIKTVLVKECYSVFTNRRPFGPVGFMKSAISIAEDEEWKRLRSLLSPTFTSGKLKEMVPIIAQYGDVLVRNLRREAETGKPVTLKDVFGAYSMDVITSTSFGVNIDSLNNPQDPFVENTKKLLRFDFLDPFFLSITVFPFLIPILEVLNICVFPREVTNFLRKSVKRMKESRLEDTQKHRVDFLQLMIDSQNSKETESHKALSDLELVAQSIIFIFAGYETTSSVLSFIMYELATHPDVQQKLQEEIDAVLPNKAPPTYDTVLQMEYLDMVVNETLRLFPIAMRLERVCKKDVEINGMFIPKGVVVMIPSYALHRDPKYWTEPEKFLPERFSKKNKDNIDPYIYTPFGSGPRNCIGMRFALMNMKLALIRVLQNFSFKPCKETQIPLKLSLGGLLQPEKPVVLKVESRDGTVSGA
Chain of CYP2D6 (P10635 whole entry): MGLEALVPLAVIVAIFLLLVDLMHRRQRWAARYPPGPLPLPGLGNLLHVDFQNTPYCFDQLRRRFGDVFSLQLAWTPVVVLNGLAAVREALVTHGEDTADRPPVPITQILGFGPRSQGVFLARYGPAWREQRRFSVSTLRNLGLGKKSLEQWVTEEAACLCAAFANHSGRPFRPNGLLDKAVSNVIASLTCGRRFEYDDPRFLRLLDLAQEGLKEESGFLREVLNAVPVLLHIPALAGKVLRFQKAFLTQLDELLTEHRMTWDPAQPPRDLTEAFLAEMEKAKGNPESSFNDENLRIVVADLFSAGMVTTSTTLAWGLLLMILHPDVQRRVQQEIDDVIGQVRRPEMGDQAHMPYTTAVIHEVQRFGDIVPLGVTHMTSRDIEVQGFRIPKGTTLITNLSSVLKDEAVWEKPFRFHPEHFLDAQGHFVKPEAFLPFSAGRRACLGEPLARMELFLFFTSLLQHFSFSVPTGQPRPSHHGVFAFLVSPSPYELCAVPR
Chain of CYP2C19 (P33261 whole entry): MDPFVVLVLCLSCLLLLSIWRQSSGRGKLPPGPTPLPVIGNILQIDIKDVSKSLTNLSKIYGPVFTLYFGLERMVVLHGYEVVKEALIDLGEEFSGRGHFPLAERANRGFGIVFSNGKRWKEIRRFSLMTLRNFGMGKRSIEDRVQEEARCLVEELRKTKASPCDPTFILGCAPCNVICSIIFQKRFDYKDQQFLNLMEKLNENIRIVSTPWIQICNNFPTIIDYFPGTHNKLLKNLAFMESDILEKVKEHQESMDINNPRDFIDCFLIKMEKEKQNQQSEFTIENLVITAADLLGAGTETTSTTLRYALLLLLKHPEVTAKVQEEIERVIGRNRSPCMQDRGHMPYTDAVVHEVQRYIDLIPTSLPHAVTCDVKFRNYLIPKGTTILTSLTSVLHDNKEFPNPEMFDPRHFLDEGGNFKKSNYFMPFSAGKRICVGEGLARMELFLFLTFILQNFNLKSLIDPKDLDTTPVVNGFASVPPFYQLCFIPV
Chain of CYP2C9 (P11712 whole entry): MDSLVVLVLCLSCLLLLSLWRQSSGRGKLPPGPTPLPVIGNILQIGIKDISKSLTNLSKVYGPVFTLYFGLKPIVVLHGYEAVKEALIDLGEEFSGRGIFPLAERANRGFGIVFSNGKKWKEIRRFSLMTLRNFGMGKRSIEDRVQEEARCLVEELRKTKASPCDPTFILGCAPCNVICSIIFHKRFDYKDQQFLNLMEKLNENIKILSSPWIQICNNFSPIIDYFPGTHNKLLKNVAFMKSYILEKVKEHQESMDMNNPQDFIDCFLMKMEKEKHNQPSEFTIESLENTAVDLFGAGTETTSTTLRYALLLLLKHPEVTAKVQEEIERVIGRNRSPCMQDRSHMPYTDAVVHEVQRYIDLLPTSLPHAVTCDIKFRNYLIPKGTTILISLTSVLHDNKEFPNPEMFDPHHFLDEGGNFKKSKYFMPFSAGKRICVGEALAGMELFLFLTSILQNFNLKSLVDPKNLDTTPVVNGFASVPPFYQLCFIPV
Chain of Aurora kinase B (Q96GD4 whole entry): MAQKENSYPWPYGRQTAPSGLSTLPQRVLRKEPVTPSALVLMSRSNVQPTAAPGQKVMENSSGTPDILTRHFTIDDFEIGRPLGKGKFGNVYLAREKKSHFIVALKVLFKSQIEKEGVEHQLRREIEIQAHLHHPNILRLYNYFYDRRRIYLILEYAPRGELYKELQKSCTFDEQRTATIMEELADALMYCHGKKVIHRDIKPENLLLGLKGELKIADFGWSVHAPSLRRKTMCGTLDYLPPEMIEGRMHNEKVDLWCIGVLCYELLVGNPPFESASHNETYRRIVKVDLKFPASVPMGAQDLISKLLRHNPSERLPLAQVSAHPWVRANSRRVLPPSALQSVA
Chain of hERG (KCNH2) (Q12809 whole entry): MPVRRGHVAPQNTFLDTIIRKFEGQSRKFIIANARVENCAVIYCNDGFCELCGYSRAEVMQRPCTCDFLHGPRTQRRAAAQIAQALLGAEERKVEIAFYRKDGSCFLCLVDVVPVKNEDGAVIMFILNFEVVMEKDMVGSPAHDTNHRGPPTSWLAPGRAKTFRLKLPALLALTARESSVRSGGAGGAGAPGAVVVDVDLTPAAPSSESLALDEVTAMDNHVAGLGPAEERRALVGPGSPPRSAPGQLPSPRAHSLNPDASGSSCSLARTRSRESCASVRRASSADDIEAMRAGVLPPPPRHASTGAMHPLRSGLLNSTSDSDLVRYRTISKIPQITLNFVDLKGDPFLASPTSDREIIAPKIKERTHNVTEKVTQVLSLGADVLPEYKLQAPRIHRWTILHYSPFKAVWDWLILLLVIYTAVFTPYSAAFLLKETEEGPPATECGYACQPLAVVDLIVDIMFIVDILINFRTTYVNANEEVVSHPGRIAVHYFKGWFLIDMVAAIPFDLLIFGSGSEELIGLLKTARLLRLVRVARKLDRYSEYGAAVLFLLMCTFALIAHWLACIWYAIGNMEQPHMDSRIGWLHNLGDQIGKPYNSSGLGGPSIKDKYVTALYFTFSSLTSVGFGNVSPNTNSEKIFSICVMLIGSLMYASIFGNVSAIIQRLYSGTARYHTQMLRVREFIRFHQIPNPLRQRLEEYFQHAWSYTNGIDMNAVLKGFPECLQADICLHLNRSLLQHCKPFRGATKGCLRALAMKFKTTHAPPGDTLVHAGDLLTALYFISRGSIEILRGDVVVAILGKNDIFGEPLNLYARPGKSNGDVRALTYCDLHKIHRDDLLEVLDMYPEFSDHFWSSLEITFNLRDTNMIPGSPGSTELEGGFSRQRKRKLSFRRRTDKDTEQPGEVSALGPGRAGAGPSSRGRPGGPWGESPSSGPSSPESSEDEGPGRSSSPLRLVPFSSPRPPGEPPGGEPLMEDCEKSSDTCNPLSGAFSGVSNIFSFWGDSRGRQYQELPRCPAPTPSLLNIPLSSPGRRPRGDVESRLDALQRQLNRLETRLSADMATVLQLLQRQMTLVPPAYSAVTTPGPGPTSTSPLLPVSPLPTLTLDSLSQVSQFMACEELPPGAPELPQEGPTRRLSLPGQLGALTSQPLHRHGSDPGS

SMILES	EC50 [1] [nM]	inhibition at 10 µM [2] [%]	CC50 [3] [nM]	selectivity ratio [4]	inhibition at 10 µM (Trypanosoma cruzi) [%]	viability at 10 µM [5] [%]	viability at 10 µM [6] [%]	Activity (786-0) [%]	inhibition at 1 h, 10 µM (Aurora kinase B) [%]	inhibition at 10 µM (hERG (KCNH2)) [%]	inhibition at 10 µM (CYP1A2) [%]	inhibition at 10 µM (CYP2C9) [%]	inhibition at 10 µM (CYP2C19) [%]	inhibition at 10 µM (CYP2D6) [%]	inhibition at 10 µM (CYP3A4) [%]	logP [7]	also measured
COc1cccc(/C=C/C(=O)c2cc(OC)ccc2O)c1	2100	100	> 25000	≥ 12	28	116	87.5	13.4	-15.1	17.6	84.2	-31.7	69.6	52.2	14.3	3.87	inhibition at 50 µM (Leishmania infantum): 14%
C=CC(C)(C)c1cc(/C=C/C(=O)c2ccc(O)cc2)c(OC)cc1O [LICOAGROCHACONE A]																4.74	
COc1ccc(/C=C/C(=O)c2cc(OC)ccc2O)cc1		9	> 100000		9	91.3	15.8	15.8	107	42.1	85.2	25.8	47.3	79.6	6.2	3.87	
CC1CS(=O)(=O)CCN1/N=C/c1ccc([N+](=O)[O-])o1 (configuration not stated) [NIFURTIMOX]																	EC50 (Trypanosoma cruzi): 2200 nM
COc1cccc(-c2oc3ccccc3c(=O)c2O)c1	2320			4													
COc1cccc(-c2oc3cc(OC)ccc3c(=O)c2O)c1	1140			8													
CCCCCCCCCCCCCCCCOP(=O)([O-])OCC[N+](C)(C)C [MILTEFOSINE]																	EC50 (Leishmania infantum): 2650 nM
COc1ccc2c(=O)c(O)c(-c3ccc(OC)c(OC)c3)oc2c1	2990			8													
COc1ccc(C(=O)/C=C/c2c(OC)cccc2OC)c(O)c1	3400	98	> 100000	≥ 29	0	48.2	0.1	0	92.1	18.8	52.8	-25.6	74.9	17.1	11.8	3.51	
COc1cccc(-c2oc3ccc(OC)cc3c(=O)c2O)c1	1430			10													
COc1ccc(/C=C/C(=O)c2ccc(OC)cc2O)cc1		18	> 100000		47	102	14.2	14.2	107	2.7	39.6	21.7	34.2	47.7	5	3.88	
COc1ccc2oc(-c3ccc(OC)c(OC)c3)c(O)c(=O)c2c1	2020			5													
COc1ccc(O)c(C(=O)/C=C/c2ccc(OC)c(OC)c2)c1		15	> 50000		0	116	114	-9.5	-10.1	15.9	60	-26.9	21.4	93.7	-2.7	3.52	inhibition at 50 µM (Leishmania infantum): 16%
COc1ccc(-c2oc3ccc(OC)cc3c(=O)c2O)cc1	20100			1													
COc1cccc(/C=C/C(=O)c2ccccc2O)c1	1300	100	> 25000	≥ 19	46	105	118	6.2	-6.6	11.3	85.6	17.1	76.2	-8.4	-1.4	3.94	inhibition at 50 µM (Leishmania infantum): 11%
COc1ccc2c(=O)c(O)c(-c3cc(OC)c(OC)c(OC)c3)oc2c1	1170			17													
COc1ccc(-c2oc3cc(OC)ccc3c(=O)c2O)cc1	1100			9													
